Reference: article PMC6172068 (Cancer Science, 2018)

Assay: Safety and tolerability
Format: in vivo, Japanese patients
Conditions: for Stomatitis / Subdural hematoma / Syncope / Thrombocytopenia / Tumor-associated fever / Vomiting / Anemia / Bone pain / Constipation / Corneal erosion / Cough / Diarrhea / Disseminated intravascular coagulation / Dysesthesia / Dysgeusia / ECG prolonged QT interval / Elevated ALT / Elevated AST / Elevated blood creatine phosphokinase / Elevated blood lactate dehydrogenase / Elevated liver enzymes (ALT, AST, and alkaline phosphatase) / Epistaxis / Febrile neutropenia / Headache / Hematoma / Hypertension / Hypokalemia / Hypotension / Hypoxia / Increased amylase / Insomnia / Lung infection / Nausea / Pleural effusion / Pneumonia / Pyrexia / Rash / Renal impairment / Sepsis / Somnolence: N = 24
Method in brief: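 In this open-label study, once-daily oral dosing escalated 20–300 mg/d by Bayesian continual reassessment. DLTs were judged from Cycles 0 and 1, and MTD/RD came from the posterior mean DLT rate plus investigator assessment. Treatment-emergent AEs were graded by NCI-CTCAE v4.0 for seriousness, duration and relatedness. The safety analysis set comprised all patients given ≥1 dose.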

## CCc1nc(C(N)=O)c(Nc2ccc(N3CCC(N4CCN(C)CC4)CC3)c(OC)c2)nc1NC1CCOCC1 [gilteritinib]
Grade 1-2
  Stomatitis: 5 (20.8%) n (%)
  Subdural hematoma: 1 (4.2%) n (%)
  Syncope: 0 n (%)
  Thrombocytopenia: 0 n (%)
  Tumor-associated fever: 2 (8.3%) n (%)
  Vomiting: 2 (8.3%) n (%)
Grade 3
  Anemia: 2 (8.3%) n (%)
  Bone pain: 1 (4.2%) n (%)
  Constipation: 0 n (%)
  Corneal erosion: 0 n (%)
  Cough: 0 n (%)
  Diarrhea: 1 (4.2%) n (%)
  Disseminated intravascular coagulation: 3 (12.5%) n (%)
  Dysesthesia: 0 n (%)
  Dysgeusia: 0 n (%)
  ECG prolonged QT interval: 1 (4.2%) n (%)
  Elevated ALT: 0 n (%)
  Elevated AST: 0 n (%)
  Elevated blood creatine phosphokinase: 2 (8.3%) n (%)
  Elevated blood lactate dehydrogenase: 1 (4.2%) n (%)
  Elevated liver enzymes (ALT, AST, and alkaline phosphatase): 0 n (%)
  Epistaxis: 0 n (%)
  Febrile neutropenia: 3 (12.5%) n (%)
  Headache: 0 n (%)
  Hematoma: 0 n (%)
  Hypertension: 0 n (%)
  Hypokalemia: 1 (4.2%) n (%)
  Hypotension: 0 n (%)
  Hypoxia: 0 n (%)
  Increased amylase: 1 (4.2%) n (%)
  Insomnia: 0 n (%)
  Lung infection: 1 (4.2%) n (%)
  Nausea: 0 n (%)
  Pleural effusion: 0 n (%)
  Pneumonia: 3 (12.5%) n (%)
  Pyrexia: 0 n (%)
  Rash: 0 n (%)
  Renal impairment: 0 n (%)
  Sepsis: 1 (4.2%) n (%)
  Somnolence: 0 n (%)
  Stomatitis: 0 n (%)
  Subdural hematoma: 0 n (%)
  Syncope: 2 (8.3%) n (%)
  Thrombocytopenia: 2 (8.3%) n (%)
  Tumor-associated fever: 0 n (%)
  Vomiting: 0 n (%)
Grade 4
  Anemia: 0 n (%)
  Bone pain: 0 n (%)
  Constipation: 0 n (%)
  Corneal erosion: 0 n (%)
  Cough: 0 n (%)
  Diarrhea: 0 n (%)
  Disseminated intravascular coagulation: 0 n (%)
  Dysesthesia: 0 n (%)
  Dysgeusia: 0 n (%)
  ECG prolonged QT interval: 0 n (%)
  Elevated ALT: 0 n (%)
  Elevated AST: 0 n (%)
  Elevated blood creatine phosphokinase: 1 (4.2%) n (%)
  Elevated blood lactate dehydrogenase: 0 n (%)
  Elevated liver enzymes (ALT, AST, and alkaline phosphatase): 0 n (%)
  Epistaxis: 0 n (%)
  Febrile neutropenia: 0 n (%)
  Headache: 0 n (%)
  Hematoma: 0 n (%)
  Hypertension: 0 n (%)
  Hypokalemia: 0 n (%)
  Hypotension: 0 n (%)
  Hypoxia: 0 n (%)
  Increased amylase: 0 n (%)
  Insomnia: 0 n (%)
  Lung infection: 0 n (%)
  Nausea: 0 n (%)
  Pleural effusion: 0 n (%)
  Pneumonia: 0 n (%)
  Pyrexia: 0 n (%)
  Rash: 0 n (%)
  Renal impairment: 0 n (%)
  Sepsis: 0 n (%)
  Somnolence: 0 n (%)
  Stomatitis: 0 n (%)
  Subdural hematoma: 0 n (%)
  Syncope: 0 n (%)
  Thrombocytopenia: 2 (8.3%) n (%)
  Tumor-associated fever: 0 n (%)
  Vomiting: 0 n (%)
Grade 5
  Anemia: 0 n (%)
  Bone pain: 0 n (%)
  Constipation: 0 n (%)
  Corneal erosion: 0 n (%)
  Cough: 0 n (%)
  Diarrhea: 0 n (%)
  Disseminated intravascular coagulation: 0 n (%)
  Dysesthesia: 0 n (%)
  Dysgeusia: 0 n (%)
  ECG prolonged QT interval: 0 n (%)
  Elevated ALT: 0 n (%)
  Elevated AST: 0 n (%)
  Elevated blood creatine phosphokinase: 0 n (%)
  Elevated blood lactate dehydrogenase: 0 n (%)
  Elevated liver enzymes (ALT, AST, and alkaline phosphatase): 0 n (%)
  Epistaxis: 0 n (%)
  Febrile neutropenia: 0 n (%)
  Headache: 0 n (%)
  Hematoma: 0 n (%)
  Hypertension: 0 n (%)
  Hypokalemia: 0 n (%)
  Hypotension: 0 n (%)
  Hypoxia: 0 n (%)
  Increased amylase: 0 n (%)
  Insomnia: 0 n (%)
  Lung infection: 0 n (%)
  Nausea: 0 n (%)
  Pleural effusion: 0 n (%)
  Pneumonia: 0 n (%)
  Pyrexia: 0 n (%)
  Rash: 0 n (%)
  Renal impairment: 0 n (%)
  Sepsis: 0 n (%)
  Somnolence: 0 n (%)
  Stomatitis: 0 n (%)
  Subdural hematoma: 1 (4.2%) n (%)
  Syncope: 0 n (%)
  Thrombocytopenia: 0 n (%)
  Tumor-associated fever: 0 n (%)
  Vomiting: 0 n (%)
SAF, all doses
  patients who experienced at least 1 AE: 24 patients
All doses, 6 of 24 patients
  patients with AEs resulting in permanent discontinuation of gilteritinib: 25%
All doses, 7 of 24 patients
  patients with serious AEs: 29.2%
All doses, 9 patients
  patients with drug-related grade ≥3 AEs: 37.5%
All doses, n = 3/24
  Drug-related AE: pyrexia: 12.5%
  grade ≥3 AE: disseminated intravascular coagulation: 12.5%
  grade ≥3 AE: elevated blood creatine phosphokinase: 12.5%
  grade ≥3 AE: febrile neutropenia: 12.5%
  grade ≥3 AE: pneumonia: 12.5%
All doses, n = 4/24
  Drug-related AE: diarrhea: 16.7%
  Drug-related AE: hypertension: 16.7%
  Drug-related AE: stomatitis: 16.7%
  Drug-related AE: thrombocytopenia: 16.7%
  grade ≥3 AE: thrombocytopenia: 16.7%
All doses, n = 5/24
  Drug-related AE: renal impairment: 20.8%
All doses, n = 6/24
  Drug-related AE: elevated blood lactate dehydrogenase: 25%
All doses, n = 7/24
  Drug-related AE: elevated blood creatine phosphokinase: 29.2%
All doses, n = 8/24
  Drug-related AE: elevated liver enzyme levels: 33.3%
All doses, n = 16/24
  patients with grade ≥3 AEs: 66.7%
All doses, n = 22/24
  patients with at least 1 treatment-related AE: 91.7%
Any grade, all doses, n = 5/24
  AE: febrile neutropenia: 20.8%
  AE: hypertension: 20.8%
  AE: renal impairment: 20.8%
  AE: stomatitis: 20.8%
Any grade, all doses, n = 7/24
  AE: diarrhea: 29.2%
  AE: pyrexia: 29.2%
Any grade, all doses, n = 8/24
  AE: elevated blood lactate dehydrogenase: 33.3%
Any grade, all doses, n = 9/24
  AE: elevated blood creatine phosphokinase: 37.5%
  AE: elevated liver enzymes (ALT, AST, alkaline phosphatase): 37.5%
N = 2/24
  drug-related AE leading to treatment discontinuation: pneumonia: 8.3%
N = 2, 40 and 300 mg/d
  drug-related grade ≥3 AE: pneumonia: 8.3%
N = 2, 200 and 300 mg/d
  drug-related grade ≥3 AE: anemia: 8.3%
  drug-related grade ≥3 AE: febrile neutropenia: 8.3%
N = 3, 200 and 300 mg/d
  drug-related grade ≥3 AE: increased blood creatine phosphokinase: 12.5%
N = 4, 200 and 300 mg/d
  drug-related grade ≥3 AE: thrombocytopenia: 16.7%
Of the 24 patients in the SAF
  patients who experienced DLTs during Cycle 0 and Cycle 1: 3 patients
once-daily oral, Bayesian CRM and investigator opinion
  maximum tolerated dose (MTD): 200 mg/day
once-daily oral, for subsequent studies
  recommended dose (RD): 120 mg/day
